Bioassay records: PubChem BioAssay, several laboratories
Most compounds without a hit are left out; they make up all but 6.4% or so of the library.
EBV gp42 block: EBV gp42 inhibition. Fluorescence polarization binding assay, mP read-out. inhibition, % (tested at 21.74 µM). 0.42% of 220,000 active. AID 1085; in the data active means inhibition above about 50%
Target sequence (Q1HVG2 whole entry, looked up): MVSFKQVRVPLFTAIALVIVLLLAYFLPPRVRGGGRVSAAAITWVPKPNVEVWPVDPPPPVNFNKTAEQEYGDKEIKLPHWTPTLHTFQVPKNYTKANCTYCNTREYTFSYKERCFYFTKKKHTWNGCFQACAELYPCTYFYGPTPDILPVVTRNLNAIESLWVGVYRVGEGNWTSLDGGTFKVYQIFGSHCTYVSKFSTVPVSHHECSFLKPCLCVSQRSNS
CHOP inh: inhibitors of CHOP induction in ER stress response. CHO-K1 CHOP-promoter luciferase, tunicamycin-induced, 15-18 h. inhibition, % at 10 µM. 3.8% of 220,000 active;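 active means compounds that reduced the stress-induced luciferase reporter signal by more than about 70% of percent inhibition, limit read from the data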;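 further: 0% = tunicamycin plus vehicle and 100% = wells without tunicamycin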
TbMetRS inhib: blocks T. brucei methionyl-tRNA synthetase activity; 0.4% of 360,000 active; inhibition, % at 11.9 µM; purified T. brucei MetRS, ATP depletion, Kinase-Glo luminescence;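 active means inhibition above a per-plate cutoff of the control wells' mean inhibition plus 3 SD, cut at about 5.5% in these data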;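 further: 0% = DMSO wells median and 100% = median of wells with control inhibitor compound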
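technique = Kinase-Glo luminescence, ATP depletion format | system = purified MetRS (methionyl-tRNA synthetase) enzyme from Trypanosoma brucei | timing = 15 min preincubation, 2 h reaction, all 25 °C | evaluation = percent inhibition versus plate control medians | dosing = single dose, 11.9 µM final nominal, 0.9% final DMSO | also added = substrates ATP, L-methionine and bulk Escherichia coli tRNA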
MPTP block: inhibitors of mitochondrial permeability transition pore; isolated mouse mitochondria, Ca2+ swelling absorbance, 30 min; 1.4% of 360,000 active; AID 602449; inhibition, % at 10 µM;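 active means inhibition of 50% or more, scaled per plate between neutral and stimulator controls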;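 further: 0% = DMSO wells given calcium and 100% = 1 mM EGTA wells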
WT yeast gro inh: growth inhibition of WT yeast, mitochondrial fusion screen | inhibition, % at 10 µM | mitochondrial fusion phenotypic screen, WT strain | 2.1% of 190,000 active; in the data active means inhibition above about 58%; tested in S. cerevisiae
NR3A LBD binder: modulators (binders) of human NR3A ligand-binding domain; NR3A LBD differential scanning fluorimetry, Tm shift; 0% = protein alone, 100% = glycine-bound protein; Tm shift relative to glycine control, % at 25 µM; 2.5% of 340,000 active;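 active means melting temperature shift of at least 10% of the positive control shift, at one fixed dose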
CHOP confirm: confirmation of CHOP induction inhibitors; shares compounds with CHOP inh; inhibition, % at 10 µM; AID 504437; 45% of 2,100 active; CHO-CHOP promoter luciferase reporter, tunicamycin-induced, luminescence;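 active means mean of three repeat readings of reporter signal inhibition above a set limit, cut at about 70% in these data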;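 further: 0% = tunicamycin plus vehicle and 100% = wells lacking tunicamycin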
* = called active by the depositor; nt = not tested or not shown.

SMILES	EBV gp42 block	CHOP inh	TbMetRS inhib	MPTP block	WT yeast gro inh	NR3A LBD binder	CHOP confirm
CCCCNC(=O)c1ccc(Cn2c(=S)[nH]c3c([nH]c4ccc(OC)cc43)c2=O)cc1	-9	105*	0	6	-17	5	16
C=CCOC(=O)C1=C(C)NC(SC)=C(C#N)C1c1cccs1 (stereo not given)	0	-4	-1	2	0	-4	nt
COc1ccc(CNCc2cc3c(C(C)(C)C)nn(-c4ccccc4)c3[nH]c2=O)cc1	5	-8	-2	2	47	-6	nt
O=C(Cc1cccc2ccccc12)Nc1cccnc1	3	4	-1	1	-7	0	nt
CC(C)c1nnc(NC(=O)CCS(=O)(=O)c2nc(-c3cccs3)cc(C(F)(F)F)n2)s1	2	108*	-1	2	-16	2	-38
CC(C)CC(=O)NC(=S)NCCc1ccccc1	-8	57	-1	0	-3	-5	nt
CCN(CC)c1ccc(S(=O)(=O)N2CCOCC2)cc1NC(=O)CSc1nncn1C	nt	nt	0	0	nt	1	nt
COc1ccccc1C(=O)Oc1ccc(C(C)C)cc1	5	99*	-1	-1	29	5	118*
O=C(Nc1ccc(Cl)cc1-c1nc2ccccc2s1)c1ccco1	-21	-5	0	2	38	1	nt
CCCCCCCCC(=O)O	nt	nt	0	-2	nt	-2	nt
Cc1ccccc1NC(=O)/C(C#N)=C/c1ccc[nH]1	nt	nt	0	1	nt	2	nt
CCOc1ccc(S(=O)(=O)n2cc(-c3ccccc3)c(N)n2)cc1	-6	14	0	1	3	-12	nt
O=C(C#Cc1ccccc1)c1cccc([N+](=O)[O-])c1	-5	107*	-1	-3	78	1	-88
COc1ccc2nc(CNC(=O)C3CCC(=O)N(CCc4ccccc4)C3)[nH]c2c1 (stereo not given)	nt	nt	0	0	nt	0	nt
Cc1cnc(C(=O)N2CCCC(C(=O)c3ccc(C(C)(C)C)cc3)C2)cn1 (stereo not given)	0	22	0	1	12	-1	nt
CCOC(=O)c1c(N)sc(C(O)(C(F)(F)F)C(F)(F)F)c1-c1ccc(Cl)cc1	18	98*	-1	5	96*	10	121*
COc1cc(-c2nc3cnccn3c2Nc2ccc(C(C)C)cc2)ccc1O	4	110*	0	0	-9	-20	28
Cc1cc(C)c2nc(-c3ccccn3)cc(C(=O)Nc3cc(C)on3)c2c1	-7	101*	0	4	14	1	99*
COc1ccc(C(OC(=O)c2c(C)noc2C)C(=O)NC2CCCC2)cc1 (stereo not given)	-3	-35	0	0	1	-1	nt
COc1ccc(C(=O)c2c(C(F)(F)F)oc3c2C(=O)c2ccccc2C3=O)cc1	-23	106*	-1	-4	92*	-7	117*
CCCCCCNC(=O)CC(c1ccccc1)c1cc(Br)ccc1O (stereo not given)	-7	101*	-1	4	65	12*	112*
O=C1c2c(O)cc(O)cc2O[C@H](c2ccc(O)c(O)c2)[C@H]1O	-7	18	1	3	-7	3	nt
Cc1oc2c(C)c(O)ccc2c(=O)c1-c1cnn(-c2ccccc2)c1	-16	104*	0	12	5	1	-16
O=C(Nc1ccccn1)c1cc(-c2cccnc2)nc2ccc(Br)cc12	16	103*	0	0	6	1	-15
CC1CCN(S(=O)(=O)c2ccc3c(c2)C(=NO)c2cc(S(=O)(=O)N4CCC(C)CC4)ccc2-3)CC1	-19	108*	0	0	3	-9	138*
SMILES	EBV gp42 block	CHOP inh	TbMetRS inhib	MPTP block	WT yeast gro inh	NR3A LBD binder	CHOP confirm
Nc1cc(Cl)ccc1N1CCOCC1	-2	-4	0	-4	4	0	nt
Cc1ccc(CNC(=O)N2CCN(S(=O)(=O)c3ccccc3)CC2)cc1	nt	nt	-1	0	nt	-1	nt
Cc1ccc(C2(C(F)(F)F)NC(=O)N3C(=C2C#N)Nc2ccccc23)cc1 (stereo not given)	-14	107*	0	5	8	-1	37
COc1ccc2c(c1)c1ncn(CCN3CCCC3)c(=O)c1n2C	-9	101*	0	0	15	0	18
COc1cc2oc(=O)c(Br)c(C)c2c(OC)c1OC	-14	36	-1	1	5	0	nt
O/N=C/c1cc(Cl)ccc1OCc1ccccc1Cl	-4	107*	-1	3	5	-20	30
Cc1ccccc1C(=O)NC(NC(=S)Nc1ccc(S(N)(=O)=O)cc1)C(Cl)(Cl)Cl (stereo not given)	-8	-17	-1	-1	-8	-1	nt
O=S(c1ccc2ccccc2c1)c1cnns1 (stereo not given)	-11	105*	0	-10	-15	-1	3
Cc1ccc(Nc2nc(-c3c(C)nc4ncccn34)cs2)cc1	-15	-27	1	-1	-4	2	nt
CN1CC(c2ccccc2)C2(SC(=S)N(Cc3ccco3)C2=O)C12C(=O)Nc1ccccc12 (stereo not given)	8	101*	0	1	80*	0	84*
CCC1CCc2c(sc(NC(=O)c3ccoc3C)c2C(N)=O)C1 (stereo not given)	-15	102*	0	-1	40	0	102*
Cn1c(=O)n(CCOc2ccc(Cl)cc2Cl)c2ccccc21	-20	98*	-1	-2	6	8	71*
COc1ccc(NC(=O)Nc2nnc(-c3ccccc3SCc3ccccc3)s2)cc1	-15	98*	-1	10	13	22*	27
CCOC(=O)n1c(=O)n(Cc2cccc(C)c2)c2ccccc21	-15	30	0	0	12	-3	nt
COc1cc(/C=N/NC(=O)c2cccc([N+](=O)[O-])c2)ccc1O	-5	3	0	-1	2	1	nt
Cc1ccc(NC(=O)C2=C(c3ccccc3)S(=O)(=O)CCS2(=O)=O)cc1	-24	109*	-1	-1	20	14*	69
Cc1ccc(-c2c(C)sc3nc(CN4CCN(CC(=O)NC5CC5)CC4)[nH]c(=O)c23)cc1	nt	nt	0	0	nt	2	nt
Cc1ccc(-n2c(C)cc(/C=C3\SC(=O)NC3=O)c2C)cc1	nt	nt	0	2	nt	1	nt
Cc1ccc2cccc(OCc3cccc([N+](=O)[O-])c3)c2n1	nt	nt	0	2	nt	4	nt
CC1(C)CC(c2nc(-c3ccc(Br)cc3)cs2)CCS1 (stereo not given)	-7	-5	0	1	49	2	nt
COc1ccc(-n2c(N)c(-c3nc4ccccc4n3C)sc2=S)cc1	-18	28	0	8	5	1	nt
Cc1cc2c(c(=O)n1Cc1ccccn1)C(C(C)C)C(C#N)=C(N)O2 (stereo not given)	-1	45	-1	0	-3	6	nt
CC(C)(C)c1cc(NC(=O)Nc2ccc(Cl)cc2Cl)no1	-3	96*	-1	30	nt	8	13
O=C(N/N=C/c1ccc[nH]1)c1ccccc1OCc1ccc(F)cc1	-15	3	0	3	nt	10	nt
Cc1ccc(Nc2nc(N)nc(CN3CCN(c4ccccc4)CC3)n2)cc1Cl	-10	103*	0	-2	32	2	75*
